# Assay results gathered from unrelated publications.
# Compare with care: the assays were run in different laboratories.
# Target: Tau-tubulin kinase 1 (TTBK1, Homo sapiens, UniProt Q5TCY1)
# Effect on: enzyme activity
# Mode: inhibitor
Compound,test,setting,measurement,result
O=C(Nc1cnn(-c2csc(C(=O)NC3COC3)c2)c1)Nc1c(F)cccc1Cl,,5 µM,remaining activity,82.3%
CN1CC(Oc2cnc(C#N)cc2-c2ccn3nc(NC(=O)C4CC4)cc3c2)C1,,1 µM,inhibition,1%
Cc1sc(C(=O)NC2COC2)cc1-n1cc(NC(=O)Nc2c(F)cccc2Cl)cn1,,10 µM,remaining activity,113%
Cc1ccc(C(=O)NCc2ccsc2)cc1C#Cc1cn(C(C)C)c2ncnc(N)c12,,1 µM,activity vs control,104%
COc1cc(Cl)c(C(=O)N[C@@H](CN[C@H]2CC[C@@H](N)CC2)Cc2ccc(C#N)cc2)cc1-c1ccc(CN[C@H](C)c2ccc(C)cc2)o1,,1 µM,remaining activity,99%
CC(C)(O)[C@H]1CC[C@H](Nc2ccc3ncc(-c4cccc(C(F)(F)F)c4)n3n2)CC1,,1 µM,remaining activity,95.8%
COc1cc(/C=C/C(=O)CC(=O)/C=C/c2ccc(O)c(OC)c2)ccc1O,,1 µM,activity vs control,102%
COc1cc(Nc2cnc(C#N)c(O[C@H](C)CN(C)C)n2)ncc1-c1cnn(C)c1,radiometric,1 µM,remaining activity,98%
